Measured values taken from ChEMBL document CHEMBL3351691, “Steroidal alkaloids from the marine sponge Corticium niger that inhibit growth of human colon carcinoma cells” (2014).
Activity calls are given as the source filed them. No cut-off for these calls is given here.

Assays:
[1] = tested on: COLO 205; assay: Antiproliferative activity against human COLO205 cells assessed as growth inhibition after 48 hrs by XTT assay; assay type: functional, cell-based
Outline: (§1)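 Cells were seeded into 384-well plates (COLO205 at […] cells/well, KM12 at 2.5×10^5 cells/well) and preincubated for 24 h. DMSO samples were diluted 1:25 in medium, then given five 2:1 serial dilutions and tested in duplicate (0.4% final DMSO). Exposure was 48 h at 37 °C. XTT was then added, and formazan was read after 4 h at 450 nm against a 650 nm reference.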

[2] = tested on: HCT-15; assay: Antiproliferative activity against human HCT15 cells assessed as growth inhibition after 48 hrs by XTT assay; assay type: functional, cell-based
[3] = tested on: SW-620; assay: Antiproliferative activity against human SW620 cells assessed as growth inhibition after 48 hrs by XTT assay; assay type: functional, cell-based
[4] = tested on: HCC 2998; assay: Antiproliferative activity against human HCC2998 cells assessed as growth inhibition after 48 hrs by XTT assay; assay type: functional, cell-based
[5] = tested on: HT-29; assay: Antiproliferative activity against human HT-29 cells assessed as growth inhibition after 48 hrs by XTT assay; assay type: functional, cell-based
[6] = tested on: HCT-116; assay: Antiproliferative activity against human HCT116 cells assessed as growth inhibition after 48 hrs by XTT assay; assay type: functional, cell-based
[7] = tested on: KM12; assay: Antiproliferative activity against human KM12 cells assessed as growth inhibition after 48 hrs by XTT assay; assay type: functional, cell-based; outline: as §1
[8] = Antiproliferative activity against human NCI60 cells assessed as growth inhibition after 48 hrs by XTT assay; assay type: functional; settings: NCI60, 48 h

Row | Compound | growth inhibition (GI) [1] | growth inhibition (GI) [2] | growth inhibition (GI) [3] | growth inhibition (GI) [4] | growth inhibition (GI) [5] | growth inhibition (GI) [6] | growth inhibition (GI) [7] | GI50 [8]
1 | CC(=O)O[C@H]1[C@H](N)CC[C@]2(C)[C@H]3CC[C@]4(C)[C@@H]([C@H](C)CC5NCCC5=C(C)C)CC[C@H]4C3=CC[C@@H]12 (stereo partly drawn) | Active | Active | Active | Active | Active | Active | Active | 2.4 µM
2 | CC(C)=C1CCNC1C[C@@H](C)[C@H]1CC[C@H]2C3=CC[C@H]4C[C@H](N)CC[C@]4(C)[C@H]3CC[C@]12C (stereo partly drawn) | Active | Active | Active | Active | Active | Active | Active | 11.5 µM
3 | CC(C)C1CCN(C)C1C[C@@H](C)[C@H]1CC[C@H]2C3=CC[C@H]4[C@H](N)C=CC[C@]4(C)[C@H]3CC[C@]12C (stereo partly drawn) | Active | Active | Active | Active | Active | Active | Active | 
